SUMO1 PPI mod: modulators of human SUMO1-mediated protein-protein interactions. SUMO1 binding to a labelled peptide, TR-FRET, 1 h. P63165. AID 602429. 0.33% of 360,000 active. inhibition, % at 20 µM; in the data active = inhibition above about 37%
Target sequence (P63165 whole entry, looked up): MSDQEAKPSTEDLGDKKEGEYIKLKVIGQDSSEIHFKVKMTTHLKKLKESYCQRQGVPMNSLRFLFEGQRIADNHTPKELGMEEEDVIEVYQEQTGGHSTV
Scp1 inh: inhibitors of human Scp-1 phosphatase. Recombinant Scp1, phosphopeptide, malachite green phosphate absorbance. inhibition, % at 20 µM. 0.88% of 340,000 active. AID 493091;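 active = inhibition above about 50% at 20 µM, limit read from the data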
Target sequence (Q9GZU7 76-261 limits assumed): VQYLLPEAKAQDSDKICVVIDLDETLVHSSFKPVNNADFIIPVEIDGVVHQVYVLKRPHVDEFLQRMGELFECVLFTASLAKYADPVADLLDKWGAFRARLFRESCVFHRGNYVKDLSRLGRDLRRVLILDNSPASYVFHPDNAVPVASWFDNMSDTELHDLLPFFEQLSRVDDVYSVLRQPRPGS
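assay system = SCP-1 phosphatase catalytic domain, residues 76-261 | buffer or medium = 50 mM Tris acetate pH 5.5, 0.005% Tween-20, 10 mM MgCl2 | incubation = enzyme reaction 45 min at room temperature, colour 5 min, stabilisation 30 min | signal = Phosphate-binding colour reagent, absorbance read at 630 nm | measure = % inhibition at 20 µM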
STEP block: inhibitors of human striatal-enriched phosphatase STEP; P54829; recombinant STEP, OMFP fluorogenic substrate, fluorescence; inhibition, % at 20 µM; 0.25% of 360,000 active; AID 588621;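 active = inhibition at 20 µM, scaled per plate between control wells, above about 37%, limit read from the data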
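Assay system: isolated STEP enzyme / Timing: 20 min at room temperature, dark / Doses: 20 µM, 1% DMSO / Technique: fluorescence intensity, excitation 480 nm, emission 540 nm / Reagent: fluorogenic phosphatase substrate OMFP at 25 µM final / Measure: percent inhibition scaled to no-enzyme and uninhibited-enzyme controls, plate-pattern corrected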
DNMT1 block: inhibitors of human DNMT1. DNMT1 molecular beacon, Hinp1I cleavage, fluorescence. inhibition (reported as % activation of signal), % at 10 µM. 0.83% of 360,000 active. AID 588458; in the data active = inhibition above about 50%
LMPTP block: LMPTP (human) inhibition; 0.22% of 360,000 active; AID 651560; recombinant LMPTP-A, OMFP fluorogenic substrate, fluorescence intensity; inhibition, % at 20 µM; P24666;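 active = compounds that cut the enzyme signal by at least half of the control window in the single-dose screen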
Target sequence (P24666 whole entry, looked up): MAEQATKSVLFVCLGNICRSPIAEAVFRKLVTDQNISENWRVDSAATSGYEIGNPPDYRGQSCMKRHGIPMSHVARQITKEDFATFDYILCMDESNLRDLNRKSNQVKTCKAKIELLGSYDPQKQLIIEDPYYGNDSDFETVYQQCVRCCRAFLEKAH
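Test system: LMPTP-A phosphatase enzyme; input: 0.625 nM LMPTP-A final; reagent: OMFP substrate, 400 µM final; compound dosing: 20 µM single dose, 3% DMSO; incubation: 50 min dark incubation at room temperature; measured by: endpoint fluorescence intensity from OMFP dephosphorylation; measure: % inhibition relative to no-enzyme and uninhibited control wells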
NadD block: blocks S. aureus nicotinate mononucleotide adenylyltransferase; inhibition, % at 20 µM; purified NadD enzyme, colorimetric absorbance read-out; 0.78% of 360,000 active; in the data active = inhibition above about 26%
Scp-1 conf: confirmation of human Scp-1 phosphatase inhibitors. 61% of 2,500 active. shares compounds with Scp1 inh. recombinant SCP-1 catalytic domain, phosphate release, malachite green absorbance. inhibition, % at 20 µM. AID 540281
Scp-1 MG ctr: counter-screen for Scp-1 inhibitors: colorimetric interference. AID 540313. shares compounds with Scp1 inh. 2,500 tested, under 10 active. Colorimetric interference counterscreen, malachite green absorbance 630 nm. apparent inhibition (interference), % at 20 µM;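 note: compounds added after enzyme reaction finished so only phosphate colour detection is probed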
Scp-1 Tm shift: Scp-1 (human) binding by thermal shift; shares compounds with Scp1 inh; AID 540329; Recombinant SCP1, Sypro Orange thermal shift Tm; 25% of 1,500 active; thermal shift relative to vanadate control, % at 40 µM;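 active = substances whose mean melting-temperature shift, as a percentage of the reference inhibitor's shift, reaches about 5.3%, limit read from the data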
Numbers stand for hits. Only some compounds are listed: those with a hit (about 2.4% of all), similar ones and a draw of the others.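 Rule for the calls, unless noted: active = inhibition of at least 30% at 20 µM; inactive = the rest.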

For COc1ccc(C)cc1NC(=O)CCCN1C(=O)CN(C)C1=O the results were SUMO1 PPI mod inactive, Scp1 inh inactive, STEP block inactive, DNMT1 block inactive, LMPTP block inactive, NadD block inactive, Scp-1 conf inactive and Scp-1 MG ctr inactive.
For CCOC(=O)c1sc(NC(=O)CSc2n[nH]c(-c3ccccc3)n2)c(C#N)c1C the results were SUMO1 PPI mod inactive, Scp1 inh inactive, STEP block inactive, DNMT1 block inactive, LMPTP block inactive and NadD block inactive.
`CCOc1ncccc1C(=O)N(C)CC(=O)Nc1ccccc1SC` gave SUMO1 PPI mod inactive, Scp1 inh 60.2, STEP block inactive, DNMT1 block inactive, LMPTP block inactive, NadD block inactive, Scp-1 conf inactive and Scp-1 MG ctr inactive.
Screening Cc1ccc(NC(=O)CN2C(=O)S/C(=C\c3cc(C)n(-c4cccc(C(=O)O)c4)c3C)C2=O)cc1 returned SUMO1 PPI mod inactive, Scp1 inh inactive, STEP block inactive, DNMT1 block inactive, LMPTP block inactive and NadD block inactive.
CCn1c(SCC(=O)Nc2oc(C)c3c(C)n[nH]c(=O)c23)nc2sc(C)c(C)c2c1=O was read as SUMO1 PPI mod inactive, Scp1 inh 66, STEP block inactive, DNMT1 block inactive, LMPTP block inactive, NadD block inactive, Scp-1 conf inactive and Scp-1 MG ctr inactive.
Cc1cc(/C=C2\SC(=O)N(CC(=O)Nc3ccccc3F)C2=O)c(C)n1C was read as SUMO1 PPI mod inactive, Scp1 inh inactive, STEP block inactive, DNMT1 block inactive, LMPTP block inactive and NadD block inactive.
Screening CCC1N=C(SC)NC(C)=C1C(=O)c1ccccc1 (centres undefined) returned SUMO1 PPI mod inactive, Scp1 inh 96, STEP block inactive, DNMT1 block inactive, LMPTP block inactive, NadD block inactive, Scp-1 conf inactive and Scp-1 MG ctr inactive.
Cc1ccc(CCNC(=O)C23CN(Cc4ccccc4)CC2C(c2ccc([N+](=O)[O-])cc2)=NO3)cc1 (centres undefined) was read as SUMO1 PPI mod inactive, Scp1 inh inactive, STEP block inactive, DNMT1 block inactive, LMPTP block inactive and NadD block inactive.
Screening CS(=O)(=O)c1ccc2sc(NC(=O)c3cc4ccccc4o3)nc2c1 returned SUMO1 PPI mod inactive, Scp1 inh 69, STEP block inactive, DNMT1 block inactive, LMPTP block inactive, NadD block inactive, Scp-1 conf inactive and Scp-1 MG ctr inactive.
Screening CC[n+]1c(/C=C/Nc2ccccc2)sc2ccccc21 returned SUMO1 PPI mod inactive, Scp1 inh 109.2, STEP block inactive, DNMT1 block inactive, LMPTP block inactive, NadD block inactive, Scp-1 conf inactive and Scp-1 MG ctr inactive.
Screening CCOc1ccc(NC(=O)CN(C)C(=O)c2ccc(N3CCCC3)c([N+](=O)[O-])c2)cc1OCC returned SUMO1 PPI mod inactive, Scp1 inh 53, STEP block inactive, DNMT1 block inactive, LMPTP block inactive, NadD block inactive, Scp-1 conf inactive and Scp-1 MG ctr inactive.
Screening O=C(COc1ccc(-n2cnnn2)cc1)Nc1cccc(Cl)c1Cl returned SUMO1 PPI mod inactive, Scp1 inh 69, STEP block inactive, DNMT1 block inactive, LMPTP block inactive, NadD block inactive, Scp-1 conf 68, Scp-1 MG ctr inactive and Scp-1 Tm shift inactive.
`Oc1ccc(Br)cc1/C=N/NC(=S)NCCc1ccccc1` gave SUMO1 PPI mod inactive, Scp1 inh inactive, STEP block inactive, DNMT1 block inactive, LMPTP block inactive and NadD block inactive.
Screening C[n+]1ccccc1/C=C/c1ccc(C#N)cc1 returned SUMO1 PPI mod inactive, Scp1 inh 99, STEP block inactive, DNMT1 block inactive, LMPTP block inactive, NadD block inactive, Scp-1 conf 89, Scp-1 MG ctr inactive and Scp-1 Tm shift inactive.
`Cc1c(-c2csc(N)n2)c2ccccc2n1C` gave SUMO1 PPI mod inactive, Scp1 inh inactive, STEP block inactive, DNMT1 block inactive, LMPTP block inactive and NadD block inactive.
Screening CCC12CCCN3CCC4(C(=C(C(=O)OC)C1)Nc1ccccc14)C32 (centres undefined) returned SUMO1 PPI mod inactive, Scp1 inh 61.4, STEP block inactive, DNMT1 block inactive, LMPTP block inactive, NadD block inactive, Scp-1 conf inactive and Scp-1 MG ctr inactive.
`COc1ccc2[nH]c3c(c2c1)CCN1C(=O)C(CC(=O)NCc2ccc(OC)c(OC)c2)C[C@H](C(=O)N2CCOCC2)[C@@]31CCC1CCCC1` (some centres undefined) gave SUMO1 PPI mod inactive, Scp1 inh inactive, STEP block inactive, DNMT1 block inactive, LMPTP block inactive and NadD block inactive.
For Cc1ccc(CS(=O)Cc2ccc(C(=O)NCC(C)c3ccccc3)o2)cc1 (centres undefined) the results were SUMO1 PPI mod inactive, Scp1 inh inactive, STEP block inactive, DNMT1 block inactive, LMPTP block inactive and NadD block inactive.
Screening Cc1cc(/C=N/NC(=O)c2ccncc2)c(C)n1-c1ccccc1 returned SUMO1 PPI mod inactive, Scp1 inh inactive, STEP block inactive, DNMT1 block inactive, LMPTP block inactive and NadD block inactive.
`CCOc1ccccc1CN1CCN(CC2CC2)CC1CCO` (centres undefined) gave SUMO1 PPI mod inactive, Scp1 inh inactive, STEP block inactive, DNMT1 block inactive, LMPTP block inactive and NadD block inactive.
Screening CC(C)C[C@H]1CN(CCCC[C@H]2CNC(=O)C(=O)N2CCc2ccccc2)C(=O)C(=O)N1Cc1ccccc1 returned SUMO1 PPI mod inactive, LMPTP block inactive and NadD block inactive.
For CCOC(=O)c1c(C)[nH]c(C)c1C(=O)CSc1nnc(-c2ccncc2)n1Cc1ccccc1 the results were SUMO1 PPI mod inactive, Scp1 inh inactive, STEP block inactive, DNMT1 block inactive, LMPTP block inactive and NadD block inactive.
`CC(C)(C)OC(=O)NCCc1nnc(SCC(N)=O)o1` gave SUMO1 PPI mod inactive, Scp1 inh inactive, STEP block inactive, DNMT1 block inactive, LMPTP block inactive and NadD block inactive.
Fc1ccc2cnc(-c3ccccc3)c(-c3ccc(C(F)(F)F)cc3)c2c1 was read as SUMO1 PPI mod inactive, Scp1 inh 72, STEP block inactive, DNMT1 block inactive, LMPTP block inactive, NadD block inactive, Scp-1 conf inactive and Scp-1 MG ctr inactive.

Compound activity (PubChem)
